Laboratory results taken from the EternaBench riboswitch data.

Test system: MS2 coat protein
Experiment: apparent Kd, MS2 coat protein; higher = weaker binding; RNA-MaP array; FMN 200 µM where present
How it was run: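 Green signal from SNAP-549-labelled MS2 coat protein was normalised to red-channel RNA signal and to the median Fmax of control clusters. The protein was titrated from 0.7 or 1.5 nM, doubling to 3 µM, without and then with constant ligand, over designs transcribed by stalled E. coli RNA polymerase on Illumina sequencing-chip clusters, in 100 mM Tris-HCl pH 7.5, 80 mM KCl, 4 mM MgCl2, BSA, DTT, yeast tRNA and Tween-20. The apparent Kd is the median of filtered per-cluster binding-curve fits.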

[1] = designed as: ON switch for flavin mononucleotide, no ligand
[2] = ligand present: flavin mononucleotide, designed as: ON switch for flavin mononucleotide
[3] = designed as: OFF switch for flavin mononucleotide, no ligand
[4] = ligand present: flavin mononucleotide, designed as: OFF switch for flavin mononucleotide

Sequence | apparent Kd [1] [µM] | apparent Kd [2] [µM] | apparent Kd [3] [µM] | apparent Kd [4] [µM]
UUCGCUAAGGUGUAGCGAGACUUGCAAGAAGGGUGAAGAACAUGAGGAUCACCCAUGUAAUCCUUACAGGAUAUUGCUUGACGA | 0.273 | 0.0331 | – | –
AAUAAACACACAGGAUAUAGCAUCGUCGGUAUGAACUUAAAGACGACGAUGCUAGAAGGGUGAACACAUGAGGAUCACCCAUGU | 0.232 | 0.0391 | – | –
ACCAUUUACUAAUUAUCUAUACAUGAGGAUCACCCAUGUUAAGAGGAUAUCAUCGUGAAACACGAUGAGAAGGCUUAGCAUUCG | – | – | 0.0545 | 0.187
AAGAGUAGAGGAUAUACAUGAGGAUCACCCAUGUAAUCCAGAUAAGGAAGCAUGUCGUGUAGAAGGCUGCAUGA | – | – | 0.0159 | 0.0128
UCAAUUUUGCGAGGAUAUCGACCAUUCCUCUUUACAUGAGGAUCACCCAUGUACUUAUUCUACAACGAGAAGGCGCUCAUAGUU | – | – | 0.0375 | 0.043
CGAUAUGAUGCAGGAUAUCUAUCUUGAAUGAGGAGAGAAGGGCAUAGGGAGACAUAAGCCUUAUUACAUGAGGAUCACCCAUGU | – | – | 0.0129 | 0.012
UUUUAACAUGAGGAUCACCCAUGUGAGGAUAUCGAAAUUUAUAUUUAUAUUUAUUAAACGAGAAGGCACAUUUU | – | – | 0.0702 | 0.1
AAGUCUGGACGAGGAUAUCAGUUGUAUCUAGCAUCAACAUGAGGAUCACCCAUGUUGCAAUAGGGUGAGAAGGCGUUUGGGCAA | 0.15 | 0.0206 | – | –
AAUGGGCAGCAGAAGGCAUGUCAACGGACAUGAGGAUCACCCAUGUAGUAUAGCCGAAAGGCACAUGAGGAUAUGCUGCCCUAA | 0.0194 | 0.00514 | – | –
ACGUGUCGUGUAGGAUAUGACACAGGAAACUGGUCAGAAGGACAUGAGGAUCACCCAUGUAAAGUGUUUAAGGAUGACGUAUGC | – | – | 0.0499 | 0.151
AAUUAUUGAUGAGGAUAUUGUGGUGAAACACGACAAGAAGGCAUUAUUCACAUGAGGAUCACCCAUGUGAGCCUGGUGCAUAUA | – | – | 0.0155 | 0.0138
UUAUUAUAUGUAGGAUAUGCAUAUUAUUAUUGUGCAGAAGGACAUGAGGAUCACCCAUGUAUAUUAUUAGUAUAUAUUAUAUAU | – | – | 0.0185 | 0.0192
UAUUUAUAAUAUUUUAACAUGAGGAUCACCCAUGUCGCUAGACAGGAUAUAUUUUAUUUUUUUAAGUAGAAGGGUCAUAGAUUU | 0.0751 | 0.0969 | – | –
AUAGCCGGGAGGUAAACUCGUGCGGCAGAAGGGUGAUACUGGACAUGAGGAUCACCCAUGUGCACACAGGAUAUGCCCGCGAGC | 0.159 | 0.0333 | – | –
GCAUGCGAUAAUAUGUCUGAGGGCAGAAGGCACAUGAGGAUCACCCAUGUAACGAUCUCUUCAAGUGAGGAUAUGUGCUCAUUG | – | – | 0.034 | 0.0852
AAAAAACAUGAGGAUCACCCAUGUGAGGAUAUCCGAAAAAAAAAAAAAAAAAAAAAAAGGAGAAGGCGCAGCAA | – | – | 0.242 | 0.206
AGAUAACAUGAGGAUCACCCAUGUGAGGAUAUUUACCCAAGAGCUUCGGCUCUCAGGUGGAGAAGGCACGUUGA | – | – | 0.0513 | 0.0768
CCUCGACAUGAGGAUCACCCAUGUCAGGAUAUUGUGUAUCGGGUUUUUUACCGAAAGGCGAGAAGGGAUGUGUG | – | – | 0.0169 | 0.0231
GUAGCAAUCGGAGGAUAUUCAUGAAACAUGAGGAUCACCCAUGUUAAUAUGGGAGAAGGCCGAUUGCUACAAGAGCGAAAGCUC | 0.00858 | 0.00576 | – | –
AACUGACAUGAGGAUCACCCAUGUCAGGAUAUGACUUGAUAGAAAAUAAAAUAUCAUGUCAGAAGGGACAUGGG | – | – | 0.0202 | 0.0185
CUUUAGUAAGGAUAUCAGCUUAGGAGGUUGGUAAUGAGAGCUGAGAAGGUACAUGAGGAUCACCCAUGUUAGUU | – | – | 0.0173 | 0.0197
AUAUCUCUAUUAGUUCCAAUACGAACAUGAGGAUCACCCAUGUAGGAUAUGCUAGAAGUUGUGUUGCAGAAGGACAUGUACCUU | – | – | 0.0117 | 0.0258
AGCUGGUUAGGAUAUACAUGAGGAUCACCCAUGUUAAAAAAAAAAAAAAGAUUAAAGUGUAGAAGGGAUUAGUA | – | – | 0.0404 | 0.0371
UGAUAGGACAGAGGAUAUACGUAUAAUUCCUUCAACAUGAGGAUCACCCAUGUAGAAGGCUGUCCUAUCUAAGUCGGAAACGAC | – | – | 0.00481 | 0.00533
UGACACAUGAGGGUCUCCCAUGACAUGAGGAUCACCCAUGUGCAGGAUAUACGUGUGAUGGUAUAGUAGAAGGGCACUCUAUGU | – | – | 0.0464 | 0.0658
GGCUCCGCUCGAGGAUAUAGCUGCAUGUAGUGUCCUGAGGCACAUGAGGAUCACCCAUGUGUAGGCUAGAAGGCGACGGACGUU | – | – | 0.121 | 0.249
GUCAGCUCGUGAGGAUAUACAACACUGCUUCGGCAGUGUAUUAGGAUCACAUGAGGAUCACCCAUGUAGAAGGCACGAGCUGAU | – | – | 0.0163 | 0.323
UAUAUAUAGGCAGGAUAUACAUGAAUAUAUAUAAUGUAGUAUGAUGUAACAUGAGGAUCACCCAUGUAGAAGGGCCAAUAUAUA | – | – | 0.0368 | 0.0952

Sequence | apparent Kd [1] [µM] | apparent Kd [2] [µM] | apparent Kd [3] [µM] | apparent Kd [4] [µM]
AUAAACGAUCAGGAUAUAUCAAAUCAUAGCUUGAUAGAAGGGAUCACAUGAGGAUCACCCAUGUGAUCUUCUUA | – | – | 0.014 | 0.0158
CGCUACGUUUCGUAGCAGUGUCAUCGAGAAGGCCCUGACAUGAGGAUCACCCAUGUUAAAACACAGGAGGAUAUCGAUGAUACA | 0.00439 | 0.00456 | – | –
AUUAUGUUAGGAUAUGCUUAUGGUGGAUAGUCGGAUAUGAUGCAGAAGGGACAUGAGGAUCACCCAUGUACUGA | – | – | 0.0224 | 0.0221
GUCAGCUCGUGAGGAUAUACAACACUGCUUCGGCAGUGUAGUAAGAUCACAUGAGGAUCACCCAUGUAGAAGGCACGAGCUGAU | – | – | 0.00605 | 0.0263
AUUUAUUUUGUGAGGAUAUGCAGGAUCUAGCUCCAGUAGAAGGCACAUGAGGAUCACCCAUGUGGGUCCGAGAC | – | – | 0.0229 | 0.111
UAUAUUAUUAUAGGAUAUGGAUAUGAUGCAUAUCCAGAAGGGUGAUUAUAAUAUAUUCUGUACAUGAGGAUCACCCAUGUUUAU | 0.258 | 0.0759 | – | –
UUUGUCGGAGUAGGAUAUCAAAUAGAGGGUGUAUGAGAAGGACUUAGACAUGAGGAUCACCCAUGUGUGGGUCGCCUCGAUCUC | – | – | 0.00688 | 0.0109
UUGGACGUCGUAGGAUAUGUACGAUAUUCCUACAUGAGGAUCACCCAUGUUGACAUGGAAGAAGGACAGAAGGACGAUGUCCAU | 0.0055 | 0.00487 | – | –
CAGGUCUGAGGAUAUCCAUCCUCCUACAUGAGGAUCACCCAUGUUUCCCUCUGGGUUUUCGGAGAAGGCAGUUUUU | – | – | 0.749 | 0.525
GCACAUGAUACAGGAUAUGUUUUGGAUUUUAUAUUCAGUUAUAUAAUAUUUACAGAAGGGUAUACAUGAGGAUCACCCAUGUGC | – | – | 0.0611 | 0.0308
AUCAGCUCAUCAGGAUAUACAUCACUGCUUCGGCAGUGUAUUAAGAUCACAUGAGGAUCACCCAUGUAGAAGGGAUGAGCUGAU | – | – | 0.0327 | 0.347
AGUGCCUCGAGAGGAUAUACAUGAGGAUCACCCAUGUAAGUAGAGGUGGAAACACCUCUACAAAUGUAGAAGGCUCGAGGCACA | – | – | 0.018 | 0.0522
UAUGUUUUUGUGAGGAUAUACUUUGUUUGGUCGUAGUAGAAGGCACAUGAGGAUCACCCAUGUAGAUUUUUGGU | – | – | 0.0227 | 0.0404
GGUUGGCGAGGAUAUACAUGAGGAUCACCCAUGUGGUCCUGCGAUGGUGUCGCCCUUUGUAGAAGGCGCGGGUC | – | – | 0.045 | 0.0425
UUCCUCACUUCUUUGACUCACAUGAGGAUCACCCAUGUAAUAUAGGAUAUGCAUUUUAUUUCUUUGCAGAAGGAUAUUAGUUUU | – | – | 0.0448 | 0.141
UUCGUGCAGCUUAGCUGUACGCGUACAUGAGGAUCACCCAUGUAGGAUAUGGUAGGCAAAGCUUACUAGAAGGAUAUAGUGAUC | – | – | 0.129 | 0.144
AUUGUUUAUGUAGGAUAUGCCUGGCGUGCCUUCGCAGAAGGACAUGAGGAUCACCCAUGUAUUGCGGUCUGCGUUCAGAUCGCA | – | – | 0.0533 | 0.0672
ACGAAGAUACAGAAGGGUAUAUUAGUUAAUUAUAAUUUGGUUAUGCACUACAGGAUAUGUUUAACAUGAGGAUCACCCAUGUUC | 0.0139 | 0.0108 | – | –
AGUAAGAUGCAGAAGGUGUCAGCGAGAGCUGCGACAUGAGGAUCACCCAUGUGUCGGUGACGACACAAGGAUAUGCAUCUUACA | 0.407 | 0.227 | – | –
AAGUAAGGAGGAUAUACGUCAUAGACCGCAAUAUGUCAUAGACAUGAGGAUCACCCAUGUAGAAGGCUUUAACA | – | – | 0.0347 | 0.0262
UAGUAUAAGGGCAUUACACAUGAGGAUCACCCAUGUACGUUAGAGGAUAUGCAUUCCAGUCGAACGUAGAAGGUUAGAGAAGGG | – | – | 0.211 | 0.176
AUAUCUCAAUUAGAUCCAAUACGAACAUGAGGAUCACCCAUGUAGGAUAUGCUAGAAGUUGUGUUGCAGAAGGACAUAUACCUU | – | – | 0.0414 | 0.0386
UCGACGAAAGUCGAACGAUGUAGCAGAAGGACAUGAGGAUCACCCAUGUCAGCUGUAACAGCCAUGUAGGAUAUGCUACAUCGU | – | – | 0.00451 | 0.00553
AAAAGACAUGAGGAUCACCCAUGUAAAGACGUGGGAGGAUAUGUAUGGAAACCAGACUGUACAGAAGGCCUUUGUC | 0.161 | 0.0524 | – | –
AUAGCGCCCGAGAAGGACGUACCACAUGUUGAUCACCGAUAUAAGGAACGUAGGAUAUUGGACAUGAGGAUCACCCAUGUGGAU | 0.122 | 0.0471 | – | –
UCACGGGAUUGAGGAUAUAUAUAAAUUUAUACAAUAGAAGGCAAAUUUUUAGUUUUUUCACUUUACAUGAGGAUCACCCAUGUU | – | – | 0.0262 | 0.0242
UCAAUAUAUCAGGAUAUGACUUUUUGUGUUAAGUCAGAAGGGAUAACAUGAGGAUCACCCAUGUGAUAUAGUGA | – | – | 0.052 | 0.0588
